Source: ChEMBL document CHEMBL4219132, “Sulfamic acid promoted one-pot synthesis of phenanthrene fused-dihydrodibenzo-quinolinones: Anticancer activity, tubulin polymerization inhibition and apoptosis inducing studies” (Bioorg Med Chem, 2018)

Tested on: A549
Assay: Cytotoxicity against human A549 cells assessed as cell growth inhibition after 48 hrs by MTT assay
Format: functional, cell-based
Conditions: A549, 48 h
How it was run: (§1)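 MTT assay. Cells were seeded at 1×10^4 per well in their medium with 10% FBS and allowed 24 h at 37 °C. Compound diluted in medium was added alongside a vehicle control and left for 48 h. MTT (0.5 mg/mL) was then added for 4 h, formazan dissolved in DMSO, and absorbance read at 570 nm. IC50 is the concentration inhibiting 50% of cells.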

SMILES | IC50 [µM]
COc1cc2c3c(c4cc(OC)c(OC)cc4c2cc1OC)C(c1cccc(Br)c1)CC(=O)N3 (stereo not drawn) | > 20
COc1cc2c3c(c4cc(OC)c(OC)cc4c2cc1OC)C(c1ccc(C)cc1)CC(=O)N3 (stereo not drawn) | 16.7
COc1cc2c3c(c4cc(OC)c(OC)cc4c2cc1OC)C(c1ccc(F)c(F)c1)CC(=O)N3 (stereo not drawn) | 7.78
COc1cc2c3c(c4cc(OC)c(OC)cc4c2cc1OC)C(c1sccc1C)CC(=O)N3 (stereo not drawn) | 15.4
COc1cc2c3c(c4cc(OC)c(OC)cc4c2cc1OC)C(c1ccc(Br)cc1)CC(=O)N3 (stereo not drawn) | 7.16
COc1cc2c3c(c4cc(OC)c(OC)cc4c2cc1OC)C(c1ccc(O)c(O)c1)CC(=O)N3 (stereo not drawn) | 11.6
COc1cc2c3c(c4cc(OC)c(OC)cc4c2cc1OC)C(c1ccc(Cl)cc1)CC(=O)N3 (stereo not drawn) | 6.49
COc1cc([C@@H]2c3cc4c(cc3[C@@H](O[C@@H]3O[C@@H]5CO[C@@H](C)O[C@H]5[C@H](O)[C@H]3O)[C@H]3COC(=O)[C@H]23)OCO4)cc(OC)c1O [ETOPOSIDE] | 3.25
COc1cc2c3c(c4cc(OC)c(OC)cc4c2cc1OC)C(c1ccccc1)CC(=O)N3 (stereo not drawn) | > 20

Tested on: HT-29
Assay: Cytotoxicity against human HT-29 cells assessed as cell growth inhibition after 48 hrs by MTT assay
Format: functional, cell-based
Conditions: HT-29, 48 h
How it was run: as §1

SMILES | IC50 [µM]
COc1cc2c3c(c4cc(OC)c(OC)cc4c2cc1OC)C(c1cccc(Br)c1)CC(=O)N3 (stereo not drawn) | > 20
COc1cc2c3c(c4cc(OC)c(OC)cc4c2cc1OC)C(c1ccc(C)cc1)CC(=O)N3 (stereo not drawn) | > 20
COc1cc2c3c(c4cc(OC)c(OC)cc4c2cc1OC)C(c1ccc(F)c(F)c1)CC(=O)N3 (stereo not drawn) | 17.9
COc1cc2c3c(c4cc(OC)c(OC)cc4c2cc1OC)C(c1sccc1C)CC(=O)N3 (stereo not drawn) | > 20
COc1cc2c3c(c4cc(OC)c(OC)cc4c2cc1OC)C(c1ccc(Br)cc1)CC(=O)N3 (stereo not drawn) | 15.5
COc1cc2c3c(c4cc(OC)c(OC)cc4c2cc1OC)C(c1ccc(O)c(O)c1)CC(=O)N3 (stereo not drawn) | 10.3
COc1cc2c3c(c4cc(OC)c(OC)cc4c2cc1OC)C(c1ccc(Cl)cc1)CC(=O)N3 (stereo not drawn) | 13.8
COc1cc2c3c(c4cc(OC)c(OC)cc4c2cc1OC)C(c1ccccc1)CC(=O)N3 (stereo not drawn) | > 20

Tested on: PC-3
Assay: Cytotoxicity against human PC3 cells assessed as cell growth inhibition after 48 hrs by MTT assay
Format: functional, cell-based
Conditions: PC-3, 48 h
How it was run: as §1

SMILES | IC50 [µM]
COc1cc2c3c(c4cc(OC)c(OC)cc4c2cc1OC)C(c1cccc(Br)c1)CC(=O)N3 (stereo not drawn) | > 20
COc1cc2c3c(c4cc(OC)c(OC)cc4c2cc1OC)C(c1ccc(C)cc1)CC(=O)N3 (stereo not drawn) | > 20
COc1cc2c3c(c4cc(OC)c(OC)cc4c2cc1OC)C(c1ccc(F)c(F)c1)CC(=O)N3 (stereo not drawn) | > 20
COc1cc2c3c(c4cc(OC)c(OC)cc4c2cc1OC)C(c1sccc1C)CC(=O)N3 (stereo not drawn) | > 20
COc1cc2c3c(c4cc(OC)c(OC)cc4c2cc1OC)C(c1ccc(Br)cc1)CC(=O)N3 (stereo not drawn) | > 20
COc1cc2c3c(c4cc(OC)c(OC)cc4c2cc1OC)C(c1ccc(O)c(O)c1)CC(=O)N3 (stereo not drawn) | 19.8
COc1cc2c3c(c4cc(OC)c(OC)cc4c2cc1OC)C(c1ccc(Cl)cc1)CC(=O)N3 (stereo not drawn) | > 20
COc1cc([C@@H]2c3cc4c(cc3[C@@H](O[C@@H]3O[C@@H]5CO[C@@H](C)O[C@H]5[C@H](O)[C@H]3O)[C@H]3COC(=O)[C@H]23)OCO4)cc(OC)c1O [ETOPOSIDE] | 5.4
COc1cc2c3c(c4cc(OC)c(OC)cc4c2cc1OC)C(c1ccccc1)CC(=O)N3 (stereo not drawn) | > 20

Tested on: HCT-116
Assay: Cytotoxicity against human HCT116 cells assessed as cell growth inhibition after 48 hrs by MTT assay
Format: functional, cell-based
Conditions: HCT-116, 48 h
How it was run: as §1

SMILES | IC50 [µM]
COc1cc2c3c(c4cc(OC)c(OC)cc4c2cc1OC)C(c1cccc(Br)c1)CC(=O)N3 (stereo not drawn) | > 20
COc1cc2c3c(c4cc(OC)c(OC)cc4c2cc1OC)C(c1ccc(C)cc1)CC(=O)N3 (stereo not drawn) | > 20
COc1cc2c3c(c4cc(OC)c(OC)cc4c2cc1OC)C(c1ccc(F)c(F)c1)CC(=O)N3 (stereo not drawn) | 13.4
COc1cc2c3c(c4cc(OC)c(OC)cc4c2cc1OC)C(c1sccc1C)CC(=O)N3 (stereo not drawn) | > 20
COc1cc2c3c(c4cc(OC)c(OC)cc4c2cc1OC)C(c1ccc(Br)cc1)CC(=O)N3 (stereo not drawn) | 16.5
COc1cc2c3c(c4cc(OC)c(OC)cc4c2cc1OC)C(c1ccc(O)c(O)c1)CC(=O)N3 (stereo not drawn) | 12.6
COc1cc2c3c(c4cc(OC)c(OC)cc4c2cc1OC)C(c1ccc(Cl)cc1)CC(=O)N3 (stereo not drawn) | 14.2
COc1cc([C@@H]2c3cc4c(cc3[C@@H](O[C@@H]3O[C@@H]5CO[C@@H](C)O[C@H]5[C@H](O)[C@H]3O)[C@H]3COC(=O)[C@H]23)OCO4)cc(OC)c1O [ETOPOSIDE] | 2.6
COc1cc2c3c(c4cc(OC)c(OC)cc4c2cc1OC)C(c1ccccc1)CC(=O)N3 (stereo not drawn) | > 20

Tested on: MCF7
Assay: Cytotoxicity against human MCF7 cells assessed as cell growth inhibition after 48 hrs by MTT assay
Format: functional, cell-based
Conditions: MCF7, 48 h
How it was run: as §1

SMILES | IC50 [µM]
COc1cc2c3c(c4cc(OC)c(OC)cc4c2cc1OC)C(c1cccc(Br)c1)CC(=O)N3 (stereo not drawn) | > 20
COc1cc2c3c(c4cc(OC)c(OC)cc4c2cc1OC)C(c1ccc(C)cc1)CC(=O)N3 (stereo not drawn) | > 20
COc1cc2c3c(c4cc(OC)c(OC)cc4c2cc1OC)C(c1ccc(F)c(F)c1)CC(=O)N3 (stereo not drawn) | > 20
COc1cc2c3c(c4cc(OC)c(OC)cc4c2cc1OC)C(c1sccc1C)CC(=O)N3 (stereo not drawn) | > 20
COc1cc2c3c(c4cc(OC)c(OC)cc4c2cc1OC)C(c1ccc(Br)cc1)CC(=O)N3 (stereo not drawn) | > 20
COc1cc2c3c(c4cc(OC)c(OC)cc4c2cc1OC)C(c1ccc(O)c(O)c1)CC(=O)N3 (stereo not drawn) | > 20
COc1cc2c3c(c4cc(OC)c(OC)cc4c2cc1OC)C(c1ccc(Cl)cc1)CC(=O)N3 (stereo not drawn) | > 20
COc1cc([C@@H]2c3cc4c(cc3[C@@H](O[C@@H]3O[C@@H]5CO[C@@H](C)O[C@H]5[C@H](O)[C@H]3O)[C@H]3COC(=O)[C@H]23)OCO4)cc(OC)c1O [ETOPOSIDE] | 2.03
COc1cc2c3c(c4cc(OC)c(OC)cc4c2cc1OC)C(c1ccccc1)CC(=O)N3 (stereo not drawn) | > 20

Tested on: DU-145
Assay: Cytotoxicity against human DU145 cells assessed as cell growth inhibition after 48 hrs by MTT assay
Format: functional, cell-based
Conditions: DU-145, 48 h
How it was run: as §1

SMILES | IC50 [µM]
COc1cc2c3c(c4cc(OC)c(OC)cc4c2cc1OC)C(c1cccc(Br)c1)CC(=O)N3 (stereo not drawn) | 18.5
COc1cc2c3c(c4cc(OC)c(OC)cc4c2cc1OC)C(c1ccc(C)cc1)CC(=O)N3 (stereo not drawn) | 16.9
COc1cc2c3c(c4cc(OC)c(OC)cc4c2cc1OC)C(c1ccc(F)c(F)c1)CC(=O)N3 (stereo not drawn) | > 20
COc1cc2c3c(c4cc(OC)c(OC)cc4c2cc1OC)C(c1sccc1C)CC(=O)N3 (stereo not drawn) | 19.6
COc1cc2c3c(c4cc(OC)c(OC)cc4c2cc1OC)C(c1ccc(Br)cc1)CC(=O)N3 (stereo not drawn) | > 20
COc1cc2c3c(c4cc(OC)c(OC)cc4c2cc1OC)C(c1ccc(O)c(O)c1)CC(=O)N3 (stereo not drawn) | > 20
COc1cc2c3c(c4cc(OC)c(OC)cc4c2cc1OC)C(c1ccc(Cl)cc1)CC(=O)N3 (stereo not drawn) | 19
COc1cc([C@@H]2c3cc4c(cc3[C@@H](O[C@@H]3O[C@@H]5CO[C@@H](C)O[C@H]5[C@H](O)[C@H]3O)[C@H]3COC(=O)[C@H]23)OCO4)cc(OC)c1O [ETOPOSIDE] | 2.13
COc1cc2c3c(c4cc(OC)c(OC)cc4c2cc1OC)C(c1ccccc1)CC(=O)N3 (stereo not drawn) | 18.8
